Assay results: paper PMC2767302 (Circulation, 2008)

Tests used:
plasma cGMP = format: in vivo, dog; details: oral 350 μg/kg; normal conscious dogs; n=6
Outline: (§1)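 Adult male mongrel dogs (15-20 kg) with a femoral arterial port were fed 100 mEq/day sodium for 5 days, with water ad lib and sling acclimation. On the study day they were fasted and kept 30 min in a sling while conscious. Randomized single oral 350 μg/kg dose (conjugate n=5; unconjugated peptide n=6; vehicle n=6). MAP and blood were taken at baseline and 10–240 min. Plasma hBNP and cGMP were measured by radioimmunoassay. Mean ± SEM; repeated-measures ANOVA with Bonferroni.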

normal conscious dogs = test: Mean arterial pressure after acute oral administration in normal conscious dogs; format: in vivo, dog; details: oral 350 μg/kg, n=6, up to 240 min
Outline: as §1

[1] = native BNP; quoted in the discussion, no reference given; cited from earlier work

native hBNP: native human B-type natriuretic peptide, 32 amino acid mature form
Plasma cGMP response (in words) (plasma cGMP): not statistically different from baseline levels
MAP response throughout the study (in words) (normal conscious dogs): did not change
Half life [1]: approximately 20 minutes
